The record followed here is ChEMBL document CHEMBL4480426, “Novel multi-target directed ligands based on annelated xanthine scaffold with aromatic substituents acting on adenosine receptor and monoamine oxidase B. Synthesis, in vitro and in silico studies” (Bioorg Med Chem, 2019).

The target in one series is T1, Adenosine receptor A1 (Rattus norvegicus, UniProt P25099).
T1 sequence (P25099 whole entry): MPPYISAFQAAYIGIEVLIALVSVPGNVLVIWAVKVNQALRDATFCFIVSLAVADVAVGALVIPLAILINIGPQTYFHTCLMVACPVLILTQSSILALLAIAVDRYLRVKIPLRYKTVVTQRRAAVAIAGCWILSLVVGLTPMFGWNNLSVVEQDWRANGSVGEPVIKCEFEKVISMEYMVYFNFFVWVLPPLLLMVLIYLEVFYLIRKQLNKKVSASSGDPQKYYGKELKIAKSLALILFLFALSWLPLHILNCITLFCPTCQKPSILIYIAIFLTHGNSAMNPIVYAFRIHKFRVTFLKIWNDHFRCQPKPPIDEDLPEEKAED
Description: Displacement of [3H]CCPA from adenosine A1 receptor in rat brain cortical membranes. It counts as cell membranes.

The target in the next series is Adenosine receptor A2a (Homo sapiens, UniProt P29274). The series can be described thus: Displacement of [3H]MSX2 from recombinant human adenosine A2a receptor expressed in HEK293 cells. The class given is cell-based.
Chain of Adenosine receptor A2a (P29274 whole entry): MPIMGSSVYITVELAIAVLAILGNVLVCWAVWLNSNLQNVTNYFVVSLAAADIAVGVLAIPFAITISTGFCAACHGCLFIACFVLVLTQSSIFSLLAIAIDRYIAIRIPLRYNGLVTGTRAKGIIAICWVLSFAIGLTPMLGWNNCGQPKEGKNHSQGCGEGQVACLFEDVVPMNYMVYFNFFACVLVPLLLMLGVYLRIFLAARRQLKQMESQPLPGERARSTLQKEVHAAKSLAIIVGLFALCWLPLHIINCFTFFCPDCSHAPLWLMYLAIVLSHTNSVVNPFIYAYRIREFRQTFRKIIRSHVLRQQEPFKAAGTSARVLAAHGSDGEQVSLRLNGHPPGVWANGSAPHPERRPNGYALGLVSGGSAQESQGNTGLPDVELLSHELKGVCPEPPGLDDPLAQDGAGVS
The target of a further series is T2, Adenosine receptor A2b (Homo sapiens, UniProt P29275).
T2 sequence (P29275 whole entry): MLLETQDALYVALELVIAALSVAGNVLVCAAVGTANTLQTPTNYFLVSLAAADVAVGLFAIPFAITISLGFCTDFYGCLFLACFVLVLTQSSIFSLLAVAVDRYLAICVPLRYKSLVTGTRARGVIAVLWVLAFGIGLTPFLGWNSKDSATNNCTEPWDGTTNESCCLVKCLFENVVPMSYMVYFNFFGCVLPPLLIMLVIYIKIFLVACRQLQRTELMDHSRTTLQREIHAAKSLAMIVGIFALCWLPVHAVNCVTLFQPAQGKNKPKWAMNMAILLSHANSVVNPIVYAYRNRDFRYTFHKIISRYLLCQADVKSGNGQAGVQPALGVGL
Description: Displacement of [3H]PSB603 from recombinant human adenosine A2b receptor expressed in HEK293 cells. It counts as cell-based. On the technique in general: Loss of bound radioactivity is the signal in a displacement assay; it reports binding, not function.

For a further series, the target named is T3, Adenosine receptor A3 (Homo sapiens, UniProt P0DMS8).
T3 sequence (P0DMS8 whole entry): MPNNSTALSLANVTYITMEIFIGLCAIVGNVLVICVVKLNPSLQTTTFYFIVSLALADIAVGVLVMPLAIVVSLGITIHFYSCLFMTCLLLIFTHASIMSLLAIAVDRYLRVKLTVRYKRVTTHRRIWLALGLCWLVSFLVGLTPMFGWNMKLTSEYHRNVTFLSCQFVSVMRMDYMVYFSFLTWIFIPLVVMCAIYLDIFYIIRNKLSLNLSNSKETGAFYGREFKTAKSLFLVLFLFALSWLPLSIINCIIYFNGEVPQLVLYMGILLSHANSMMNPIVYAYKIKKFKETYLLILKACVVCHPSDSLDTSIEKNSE
The series can be described thus: Displacement of [3H]PSB11 from recombinant human adenosine A3 receptor expressed in CHO cells. The class given is cell-based.

Series [1] deals with T4, Amine oxidase [flavin-containing] A (Homo sapiens, UniProt P21397).
T4 sequence (P21397 whole entry): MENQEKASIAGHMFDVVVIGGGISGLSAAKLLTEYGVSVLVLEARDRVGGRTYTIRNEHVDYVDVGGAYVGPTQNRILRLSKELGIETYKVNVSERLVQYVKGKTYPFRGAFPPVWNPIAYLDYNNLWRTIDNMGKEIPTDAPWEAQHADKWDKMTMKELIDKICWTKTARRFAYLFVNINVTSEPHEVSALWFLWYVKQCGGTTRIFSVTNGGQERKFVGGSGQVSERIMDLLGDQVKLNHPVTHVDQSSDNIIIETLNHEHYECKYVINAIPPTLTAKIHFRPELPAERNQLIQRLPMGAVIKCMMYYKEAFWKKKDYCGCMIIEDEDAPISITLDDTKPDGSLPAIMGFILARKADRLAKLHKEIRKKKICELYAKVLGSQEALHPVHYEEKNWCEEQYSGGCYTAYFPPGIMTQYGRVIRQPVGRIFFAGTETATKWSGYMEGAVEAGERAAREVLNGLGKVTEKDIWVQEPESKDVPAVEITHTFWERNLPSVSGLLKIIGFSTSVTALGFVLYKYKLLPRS
The series can be described thus: Inhibition of recombinant human MAOA expressed in baculovirus infected BTI insect cells using p-tyramine as substrate preincubated for 30 mins followed by substrate addition and measured over 45 mins by horseradish peroxidase-Amplex Red-coupled fluorometric assay. The method in brief: (§1)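 Human recombinant MAO-A or MAO-B enzyme. Activity detected fluorometrically with the Amplex Red monoamine oxidase assay.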

The target of series [2] is T5, Amine oxidase [flavin-containing] B (Homo sapiens, UniProt P27338).
T5 sequence (P27338 whole entry): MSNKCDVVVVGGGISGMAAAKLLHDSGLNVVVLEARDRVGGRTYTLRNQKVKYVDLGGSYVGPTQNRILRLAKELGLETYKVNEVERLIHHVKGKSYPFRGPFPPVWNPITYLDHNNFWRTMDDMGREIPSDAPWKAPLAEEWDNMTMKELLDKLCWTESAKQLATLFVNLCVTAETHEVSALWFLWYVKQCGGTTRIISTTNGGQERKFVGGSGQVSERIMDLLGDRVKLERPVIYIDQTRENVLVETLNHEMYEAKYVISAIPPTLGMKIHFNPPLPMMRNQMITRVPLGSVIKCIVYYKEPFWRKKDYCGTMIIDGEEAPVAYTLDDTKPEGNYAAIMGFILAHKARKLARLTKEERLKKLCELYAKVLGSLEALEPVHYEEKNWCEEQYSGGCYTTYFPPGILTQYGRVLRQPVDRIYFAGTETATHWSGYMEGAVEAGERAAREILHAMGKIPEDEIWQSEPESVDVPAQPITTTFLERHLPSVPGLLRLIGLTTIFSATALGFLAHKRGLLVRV
Description: Inhibition of recombinant human MAOB expressed in baculovirus infected BTI insect cells using p-tyramine as substrate preincubated for 30 mins followed by substrate addition and measured over 45 mins by horseradish peroxidase-Amplex Red-coupled fluorometric assay. The method, boiled down: as §1

Series [3] addresses T4, Amine oxidase [flavin-containing] A. The series can be described thus: Inhibition of recombinant human MAOA expressed in baculovirus infected BTI insect cells at 1 to 100 uM using p-tyramine as substrate preincubated for 30 mins followed by substrate addition and measured over 45 mins by horseradish peroxidase-Amplex Red-coupled fluorometric assay relative to control. The conditions noted are these: 0.75 h. The method, boiled down: as §1

In a further series the test system is HepG2. Description: Hepatotoxicity against human HepG2 cells assessed as reduction in cell viability at 100 uM measured after 72 hrs by CellTiter96 Aqueous non-radioactive cell proliferation assay. The class given is toxicity, cell-based. The conditions noted are these: hepg2, 72 h. The method in brief:
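HepG2 cells seeded at 1.5×10^4 cells/well in MEM with 4.5 g/L glucose and 10% FBS, grown 24 h at 37 °C, 5% CO2. Compounds diluted in the same medium and applied for 72 h. CellTiter 96 AQueous reagent then added for 2 h, absorbance read at 490 nm. One-way ANOVA with Bonferroni post test.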

A short description of series [4]: Antioxidant activity assessed as increase in total ferric ion reducing activity at 1000 uM using FeCl3.6H2O and TPTZ incubated for 10 mins under dark condition by FRAP assay relative to control. It counts as functional. Also noted: scale not given: the % may be the effect or the level left. The method, boiled down: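 FRAP reagent made by mixing 10 parts 300 mM acetate buffer pH 3.6, 1 part 10 mM TPTZ in 40 mM HCl and 1 part 20 mM FeCl3·6H2O. Reagent mixed with compound solution, 10 min at room temperature in the dark. Ferrous-TPTZ complex read at 593 nm. Result is absorbance increase versus solvent sample. FeSO4·7H2O standard curve, 37.5–1200 μM.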

The test system of the next series is Brain. Description: Antioxidant activity in rat brain homogenate assessed as inhibition of FeCl2/ascorbic acid-induced lipid peroxidation by measuring reduction in TBARS level at 1000 uM preincubated for 5 mins followed by FeCl2/ascorbic acid addition and measured after 30 mins relative to control. The class given is functional, tissue-based. Also noted: scale not given: the % may be the effect or the level left. The method, boiled down: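 Rat brain homogenate in 0.9% saline, 10 mg tissue/ml, preincubated 5 min at 37 °C with compound or vehicle. Peroxidation started with 0.5 mM FeCl2 plus 2 mM ascorbic acid (added-solution concentrations). After 30 min, stopped with 0.2% BHT. Thiobarbituric acid reagent added, heated 15 min in boiling water, TBARS extracted into n-butanol and read at 532 nm. Carvedilol as reference.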

Series [5] concerns the target Adenosine receptor A1 (Rattus norvegicus) (UniProt P25099). Description: Displacement of [3H]CCPA from rat adenosine A1 receptor.

Broadly, the Ki is a dissociation constant, usually derived from enzyme kinetics or from competition with a known ligand. The IC50 is the concentration that gives 50% inhibition.

With `Cn1c(=O)c2c(nc3n2CCCN3Cc2ccccc2Br)n(C)c1=O`, the Ki on Adenosine receptor A1 was 2320 nM; on Adenosine receptor A2a it was 1610 nM; at Adenosine receptor A2b, > 1000 nM; at Adenosine receptor A3 it was > 1000 nM. The IC50 was > 1000 nM in series [1] and 150 nM in series [2]. For the same molecule, the “inhibition (INH)” value in [3] is 1%. Moreover, the values for the Activity result (in the series on HepG2; in series [4]; in the series on Brain) were “Toxic”, 3.4% and 29.5%, respectively.
`Cn1c(=O)c2c(nc3n2CCCN3Cc2cccc(Cl)c2)n(C)c1=O`: the inhibition constant (Ki) in series [5] was in the range of 802 to 1120 nM.
